In PMC4929832 (Nature, 2016):

Columns and labels:
PPARgamma Receptor = PPARgamma Receptor (Homo sapiens, UniProt P37231); assay: PPARgamma Receptor agonist assay; type: cell-based
MET = MET (Homo sapiens, UniProt P08581); assay: kinase panel; type: biochemical
ROCK2 = ROCK2 (Homo sapiens, UniProt O75116); assay: kinase panel; type: biochemical
[1] = tested on: exon19del/T790M EGFR Ba/F3 cells; assay: Ba/F3 cell proliferation; type: cell-based; settings: EAI045 with cetuximab (10 μg/ml)
Method in brief: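 Ba/F3 cells, either parental or stably expressing mutant EGFR lines described earlier, were exposed to the test compound for 72 hours. Cell numbers were set empirically. Growth was read by MTS assay. Each point was run in six wells, and each experiment was repeated at least three times. Curves were fitted by non-linear regression to a sigmoidal dose response.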

PRKD1 = PRKD1 (Homo sapiens, UniProt Q15139); assay: kinase panel; type: biochemical
NEK1 = NEK1 (Homo sapiens, UniProt Q96PY6); assay: kinase panel; type: biochemical
[2] = tested on: L858R/T790M/I941R EGFR Ba/F3 cells; assay: Ba/F3 cell proliferation; type: cell-based; settings: Ba/F3 L858R/T790M/I941R versus L858R/T790M
Method in brief: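 The I941R mutation was introduced into L858R/T790M EGFR by site-directed mutagenesis, and Ba/F3 stable clones were selected in puromycin (2 μg/ml). Cells were treated with the test compound for 72 h and growth was read by MTS assay. Points were run in six wells, with experiments repeated at least three times. Curves were fitted by non-linear regression to a sigmoidal dose response.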

FGFR4 = FGFR4 (Homo sapiens, UniProt P22455); assay: kinase panel; type: biochemical
TNK2 = TNK2 (Homo sapiens, UniProt Q07912); assay: kinase panel; type: biochemical
Progesterone Receptor = Progesterone Receptor (Homo sapiens, UniProt P06401); assay: Progesterone Receptor antagonist assay; type: cell-based
IKK-EPSILON = IKK-EPSILON (Homo sapiens, UniProt Q14164); assay: kinase panel; type: biochemical
MRCK-ALPHA = MRCK-ALPHA (Homo sapiens, UniProt Q5VT25); assay: kinase panel; type: biochemical
Adenosine 2A receptor = Adenosine 2A receptor (Homo sapiens, UniProt P29274); assay: Adenosine 2A receptor binding assay
[3] = biological target: Norepinephrine Transporter (Homo sapiens, UniProt P23975); assay: Norepinephrine Transporter assay; type: binding
NEK7 = NEK7 (Homo sapiens, UniProt Q8TDX7); assay: kinase panel; type: biochemical
INSR = INSR (Homo sapiens, UniProt P06213); assay: kinase panel; type: biochemical
GSK-3-BETA = GSK-3-BETA (Homo sapiens, UniProt P49841); assay: kinase panel; type: biochemical
PASK = PASK (Homo sapiens, UniProt Q96RG2); assay: kinase panel; type: biochemical
IKK-BETA = IKK-BETA (Homo sapiens, UniProt O14920); assay: kinase panel; type: biochemical
CDK5 = CDK5 (Homo sapiens, UniProt Q00535); assay: kinase panel; type: biochemical
FGFR2 = FGFR2 (Homo sapiens, UniProt P21802); assay: kinase panel; type: biochemical
EPH-A3 = EPH-A3 (Homo sapiens, UniProt P29320); assay: kinase panel; type: biochemical
MAPKAPK3 = MAPKAPK3 (Homo sapiens, UniProt Q16644); assay: kinase panel; type: biochemical
HaCaT cells = assay: Proliferation assay; type: cell-based; settings: Homo sapiens, 72 h, read-out: EC50 Proliferation
Method in brief: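 Cells were maintained in 10% FBS/RPMI with penicillin/streptomycin and plated at 500 cells/well in 10% FBS RPMI. Serially diluted test compound was pin-transferred. Viability was read after 3 days by CellTiter-Glo luminescence and normalized to 0.1% DMSO-treated cells and empty wells. EC50 was obtained by non-linear regression curve fitting.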

LRRK2-G2019S = LRRK2-G2019S (Homo sapiens, UniProt Q5S007, G2019S); assay: kinase panel; type: biochemical
RSK4 = RSK4 (Homo sapiens, UniProt Q9UK32); assay: kinase panel; type: biochemical
PIM2 = PIM2 (Homo sapiens, UniProt Q9P1W9); assay: kinase panel; type: biochemical
BLK = BLK (Homo sapiens, UniProt P51451); assay: kinase panel; type: biochemical
CAMK2A = CAMK2A (Homo sapiens, UniProt Q9UQM7); assay: kinase panel; type: biochemical
Muscarinic M2 = Muscarinic M2 (Homo sapiens, UniProt P08172); assay: Muscarinic M2 calcium flux assay with ATP priming; type: cell-based
HIPK1 = HIPK1 (Homo sapiens, UniProt Q86Z02); assay: kinase panel; type: biochemical
BTK = BTK (Homo sapiens, UniProt Q06187); assay: kinase panel; type: biochemical
CDK6-CYCLIND3 = CDK6-CYCLIND3 (Homo sapiens, UniProt Q00534); assay: kinase panel; type: biochemical
TRKA = TRKA (Homo sapiens, UniProt P04629); assay: kinase panel; type: biochemical
FMS = FMS (Homo sapiens, UniProt P07333); assay: kinase panel; type: biochemical
CLK1 = CLK1 (Homo sapiens, UniProt P49759); assay: kinase panel; type: biochemical
FYN = FYN (Homo sapiens, UniProt P06241); assay: kinase panel; type: biochemical
ZAP70 = ZAP70 (Homo sapiens, UniProt P43403); assay: kinase panel; type: biochemical

Chain of CDK6-CYCLIND3 (Q00534 whole entry): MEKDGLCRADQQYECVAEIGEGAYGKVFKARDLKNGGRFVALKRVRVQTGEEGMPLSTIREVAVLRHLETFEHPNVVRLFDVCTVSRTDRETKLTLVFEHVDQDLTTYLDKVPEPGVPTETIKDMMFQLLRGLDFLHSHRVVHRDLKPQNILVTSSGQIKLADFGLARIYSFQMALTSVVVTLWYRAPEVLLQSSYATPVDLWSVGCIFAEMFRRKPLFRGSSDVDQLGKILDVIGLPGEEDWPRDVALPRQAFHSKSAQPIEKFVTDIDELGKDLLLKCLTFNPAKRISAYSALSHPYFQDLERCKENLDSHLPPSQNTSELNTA
Chain of CDK6-CYCLIND3 (P30281 whole entry partner): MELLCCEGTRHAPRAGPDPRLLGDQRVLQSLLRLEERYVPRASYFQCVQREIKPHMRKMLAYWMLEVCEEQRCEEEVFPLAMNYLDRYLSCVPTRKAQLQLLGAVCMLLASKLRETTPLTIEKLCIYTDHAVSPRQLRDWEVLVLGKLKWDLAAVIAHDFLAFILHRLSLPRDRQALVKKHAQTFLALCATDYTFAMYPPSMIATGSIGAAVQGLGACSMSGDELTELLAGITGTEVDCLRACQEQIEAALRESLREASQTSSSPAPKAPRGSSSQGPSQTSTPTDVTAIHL
Chain of Muscarinic M2 (P08172 whole entry): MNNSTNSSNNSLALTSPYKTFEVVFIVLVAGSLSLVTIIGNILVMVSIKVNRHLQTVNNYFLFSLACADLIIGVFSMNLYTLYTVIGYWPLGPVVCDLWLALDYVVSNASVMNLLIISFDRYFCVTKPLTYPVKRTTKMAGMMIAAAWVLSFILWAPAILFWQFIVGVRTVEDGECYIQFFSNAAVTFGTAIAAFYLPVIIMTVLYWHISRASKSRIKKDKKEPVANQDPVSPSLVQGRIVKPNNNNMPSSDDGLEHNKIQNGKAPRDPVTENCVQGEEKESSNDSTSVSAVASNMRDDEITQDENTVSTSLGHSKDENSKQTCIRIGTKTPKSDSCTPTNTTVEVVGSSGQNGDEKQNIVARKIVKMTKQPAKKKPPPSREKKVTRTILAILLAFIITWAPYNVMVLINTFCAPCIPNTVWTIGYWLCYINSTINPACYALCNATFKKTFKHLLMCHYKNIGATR
Chain of MAPKAPK3 (Q16644 whole entry): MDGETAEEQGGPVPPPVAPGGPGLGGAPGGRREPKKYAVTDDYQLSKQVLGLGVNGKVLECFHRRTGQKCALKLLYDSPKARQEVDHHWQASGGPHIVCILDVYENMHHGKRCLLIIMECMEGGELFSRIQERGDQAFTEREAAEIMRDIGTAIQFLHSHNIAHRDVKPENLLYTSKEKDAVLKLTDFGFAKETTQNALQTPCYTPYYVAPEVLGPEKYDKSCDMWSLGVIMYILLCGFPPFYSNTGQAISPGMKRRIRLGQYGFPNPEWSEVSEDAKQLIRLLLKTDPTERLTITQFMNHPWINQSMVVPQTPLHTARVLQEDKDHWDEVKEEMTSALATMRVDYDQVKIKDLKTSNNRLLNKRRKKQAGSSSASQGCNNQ
Chain of PASK (Q96RG2 whole entry): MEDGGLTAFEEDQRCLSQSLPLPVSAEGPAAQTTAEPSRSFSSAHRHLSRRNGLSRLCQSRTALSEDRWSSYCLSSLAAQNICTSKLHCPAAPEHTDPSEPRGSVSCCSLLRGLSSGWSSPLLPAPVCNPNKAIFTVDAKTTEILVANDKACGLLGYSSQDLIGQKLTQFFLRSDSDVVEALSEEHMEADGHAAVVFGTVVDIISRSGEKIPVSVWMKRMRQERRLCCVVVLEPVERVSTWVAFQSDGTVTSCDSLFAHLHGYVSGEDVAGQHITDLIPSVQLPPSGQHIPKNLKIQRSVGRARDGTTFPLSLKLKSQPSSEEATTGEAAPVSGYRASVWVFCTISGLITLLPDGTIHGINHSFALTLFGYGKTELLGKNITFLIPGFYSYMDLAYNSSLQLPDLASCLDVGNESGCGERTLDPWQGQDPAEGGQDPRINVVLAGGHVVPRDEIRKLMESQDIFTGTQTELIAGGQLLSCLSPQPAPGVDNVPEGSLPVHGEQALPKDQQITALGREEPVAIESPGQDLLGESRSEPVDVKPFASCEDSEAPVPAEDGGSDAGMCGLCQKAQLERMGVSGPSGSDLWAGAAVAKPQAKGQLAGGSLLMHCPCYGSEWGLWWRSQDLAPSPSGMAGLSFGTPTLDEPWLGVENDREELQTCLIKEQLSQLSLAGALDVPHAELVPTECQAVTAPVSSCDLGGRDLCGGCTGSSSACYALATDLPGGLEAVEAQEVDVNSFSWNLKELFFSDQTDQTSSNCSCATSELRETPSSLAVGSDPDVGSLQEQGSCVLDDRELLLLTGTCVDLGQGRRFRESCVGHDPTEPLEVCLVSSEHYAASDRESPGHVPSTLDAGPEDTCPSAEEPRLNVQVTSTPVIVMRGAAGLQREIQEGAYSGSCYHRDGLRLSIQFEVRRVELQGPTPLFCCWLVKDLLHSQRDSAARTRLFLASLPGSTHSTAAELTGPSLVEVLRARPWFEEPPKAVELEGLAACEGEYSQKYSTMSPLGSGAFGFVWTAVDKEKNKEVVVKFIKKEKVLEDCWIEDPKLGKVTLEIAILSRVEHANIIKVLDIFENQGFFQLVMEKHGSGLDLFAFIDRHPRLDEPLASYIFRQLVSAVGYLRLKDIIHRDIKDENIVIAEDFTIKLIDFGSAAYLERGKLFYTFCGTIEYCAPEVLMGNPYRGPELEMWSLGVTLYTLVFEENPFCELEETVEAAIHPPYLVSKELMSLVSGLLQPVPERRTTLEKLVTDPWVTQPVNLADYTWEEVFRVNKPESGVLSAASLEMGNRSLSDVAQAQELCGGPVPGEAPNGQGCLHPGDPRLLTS
Chain of MRCK-ALPHA (Q5VT25 whole entry): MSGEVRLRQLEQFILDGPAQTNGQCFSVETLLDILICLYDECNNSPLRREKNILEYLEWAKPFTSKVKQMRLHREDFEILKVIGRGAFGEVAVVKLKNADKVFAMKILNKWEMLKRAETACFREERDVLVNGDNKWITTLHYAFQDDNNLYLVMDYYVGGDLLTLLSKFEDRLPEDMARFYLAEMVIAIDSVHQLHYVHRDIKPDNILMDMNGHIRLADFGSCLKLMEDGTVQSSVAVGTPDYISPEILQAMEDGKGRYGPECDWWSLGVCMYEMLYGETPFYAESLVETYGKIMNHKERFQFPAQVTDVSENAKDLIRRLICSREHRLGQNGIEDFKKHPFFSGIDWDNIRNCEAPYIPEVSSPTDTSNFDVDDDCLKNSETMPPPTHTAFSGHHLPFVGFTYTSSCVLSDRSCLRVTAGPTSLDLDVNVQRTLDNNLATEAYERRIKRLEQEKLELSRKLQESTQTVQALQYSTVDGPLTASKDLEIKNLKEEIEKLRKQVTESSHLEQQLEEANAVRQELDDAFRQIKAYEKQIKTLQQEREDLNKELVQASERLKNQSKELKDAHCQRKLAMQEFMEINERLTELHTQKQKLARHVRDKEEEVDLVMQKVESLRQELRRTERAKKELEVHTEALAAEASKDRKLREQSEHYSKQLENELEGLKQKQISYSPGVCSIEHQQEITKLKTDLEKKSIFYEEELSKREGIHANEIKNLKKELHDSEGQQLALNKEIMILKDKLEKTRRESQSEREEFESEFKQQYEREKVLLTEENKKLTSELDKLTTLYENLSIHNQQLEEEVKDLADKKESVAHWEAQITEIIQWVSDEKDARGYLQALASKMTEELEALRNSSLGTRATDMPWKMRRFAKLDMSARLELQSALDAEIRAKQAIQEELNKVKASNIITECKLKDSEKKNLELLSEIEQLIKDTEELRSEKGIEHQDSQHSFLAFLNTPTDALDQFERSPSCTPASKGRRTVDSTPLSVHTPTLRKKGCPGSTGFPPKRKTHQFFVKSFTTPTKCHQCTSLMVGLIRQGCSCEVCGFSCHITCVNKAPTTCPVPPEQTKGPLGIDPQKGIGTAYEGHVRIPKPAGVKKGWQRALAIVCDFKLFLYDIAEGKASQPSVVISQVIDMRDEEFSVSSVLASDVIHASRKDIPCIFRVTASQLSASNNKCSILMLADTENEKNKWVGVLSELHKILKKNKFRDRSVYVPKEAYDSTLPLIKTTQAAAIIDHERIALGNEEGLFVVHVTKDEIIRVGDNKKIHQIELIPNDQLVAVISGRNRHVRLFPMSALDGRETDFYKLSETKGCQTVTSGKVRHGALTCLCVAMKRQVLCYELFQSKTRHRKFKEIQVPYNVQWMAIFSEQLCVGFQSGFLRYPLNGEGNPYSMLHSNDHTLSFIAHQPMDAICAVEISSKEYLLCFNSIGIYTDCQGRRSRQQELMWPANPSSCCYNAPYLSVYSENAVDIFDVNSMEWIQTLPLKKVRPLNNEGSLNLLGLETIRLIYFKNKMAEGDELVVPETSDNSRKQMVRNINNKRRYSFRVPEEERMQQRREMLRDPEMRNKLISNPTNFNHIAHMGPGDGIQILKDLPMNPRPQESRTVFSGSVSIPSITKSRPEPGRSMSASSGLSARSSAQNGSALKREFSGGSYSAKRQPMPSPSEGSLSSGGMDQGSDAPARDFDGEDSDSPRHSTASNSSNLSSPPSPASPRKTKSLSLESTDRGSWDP
Chain of CLK1 (P49759 whole entry): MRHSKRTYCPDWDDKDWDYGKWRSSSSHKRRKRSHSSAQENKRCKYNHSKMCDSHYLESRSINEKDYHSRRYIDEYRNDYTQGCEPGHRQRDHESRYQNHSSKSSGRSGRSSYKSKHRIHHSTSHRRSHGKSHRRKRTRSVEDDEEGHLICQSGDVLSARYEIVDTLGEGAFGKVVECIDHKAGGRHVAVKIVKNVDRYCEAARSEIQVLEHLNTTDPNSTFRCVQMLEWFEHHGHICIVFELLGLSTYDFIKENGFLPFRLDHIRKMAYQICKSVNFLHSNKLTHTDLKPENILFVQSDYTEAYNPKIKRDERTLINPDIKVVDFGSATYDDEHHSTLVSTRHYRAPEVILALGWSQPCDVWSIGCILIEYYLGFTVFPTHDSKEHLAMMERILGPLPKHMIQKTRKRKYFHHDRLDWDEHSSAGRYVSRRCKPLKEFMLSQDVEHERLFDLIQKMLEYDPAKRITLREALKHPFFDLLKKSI

Q: How did the IC50 (PPARgamma Receptor) turn out when `O=C(Nc1nccs1)C(c1cc(F)ccc1O)N1Cc2ccccc2C1=O` (centres unmarked) [EAI045, 2-(5-fluoro-2-hydroxyphenyl)-2-(1-oxo-2,3-dihydro-1H-isoindol-2-yl)-N-(1,3-thiazol-2-yl)acetamide] was run?
A: Its IC50 is greater than 30 µM.

Q: What about the inhibition at 1 µM (MET) of the same molecule?
A: The inhibition at 1 µM was 0%.

Q: And the inhibition at 1 µM (ROCK2)?
A: The inhibition at 1 µM was 0%.

Q: What about the proliferation [1] of the same molecule?
A: The proliferation was “not inhibited”.

Q: And the inhibition at 1 µM (PRKD1)?
A: The inhibition at 1 µM was 0%.

Q: And the inhibition at 1 µM (NEK1)?
A: Its inhibition at 1 µM is 0%.

Q: What about the “sensitivity of proliferation to the allosteric inhibitor” value [2] of the same molecule?
A: Its value is “dramatically more sensitive”.

Q: What about the inhibition at 1 µM (FGFR4) of the same molecule?
A: The inhibition at 1 µM was 0%.

Q: And the inhibition at 1 µM (TNK2)?
A: Its inhibition at 1 µM is 2%.

Q: And the IC50 (Progesterone Receptor)?
A: Its IC50 is greater than 30 µM.

Q: And the inhibition at 1 µM (IKK-EPSILON)?
A: Its inhibition at 1 µM is 0%.

Q: And the inhibition at 1 µM (MRCK-ALPHA)?
A: The inhibition at 1 µM was 0%.

Q: And the IC50 (Adenosine 2A receptor)?
A: The IC50 was greater than 30 µM.

Q: And the IC50 [3]?
A: The IC50 was greater than 30 µM.

Q: What about the inhibition at 1 µM (NEK7) of the same molecule?
A: The inhibition at 1 µM was 0%.

Q: What about the inhibition at 1 µM (INSR) of the same molecule?
A: The inhibition at 1 µM was 0%.

Q: And the inhibition at 1 µM (GSK-3-BETA)?
A: The inhibition at 1 µM was 0%.

Q: What about the inhibition at 1 µM (PASK) of the same molecule?
A: The inhibition at 1 µM was 1%.

Q: What about the inhibition at 1 µM (IKK-BETA) of the same molecule?
A: The inhibition at 1 µM was 0%.

Q: And the inhibition at 1 µM (CDK5)?
A: The inhibition at 1 µM was 0%.

Q: And the inhibition at 1 µM (FGFR2)?
A: The inhibition at 1 µM was 1%.

Q: What about the inhibition at 1 µM (EPH-A3) of the same molecule?
A: The inhibition at 1 µM was 1%.

Q: What about the inhibition at 1 µM (MAPKAPK3) of the same molecule?
A: Its inhibition at 1 µM is 0%.

Q: What about the EC50 (HaCaT cells) of the same molecule?
A: Its EC50 is greater than 10 µM.

Q: And the inhibition at 1 µM (LRRK2-G2019S)?
A: Its inhibition at 1 µM is 0%.

Q: What about the inhibition at 1 µM (RSK4) of the same molecule?
A: Its inhibition at 1 µM is 0%.

Q: What about the inhibition at 1 µM (PIM2) of the same molecule?
A: Its inhibition at 1 µM is 2%.

Q: What about the inhibition at 1 µM (BLK) of the same molecule?
A: The inhibition at 1 µM was 3%.

Q: And the inhibition at 1 µM (CAMK2A)?
A: The inhibition at 1 µM was 2%.

Q: And the IC50 (Muscarinic M2)?
A: The IC50 was greater than 30 µM.

Q: What about the inhibition at 1 µM (HIPK1) of the same molecule?
A: The inhibition at 1 µM was 1%.

Q: And the inhibition at 1 µM (BTK)?
A: Its inhibition at 1 µM is 0%.

Q: What about the inhibition at 1 µM (CDK6-CYCLIND3) of the same molecule?
A: Its inhibition at 1 µM is 2%.

Q: And the inhibition at 1 µM (TRKA)?
A: The inhibition at 1 µM was 0%.

Q: And the inhibition at 1 µM (FMS)?
A: Its inhibition at 1 µM is 0%.

Q: And the inhibition at 1 µM (CLK1)?
A: Its inhibition at 1 µM is 0%.

Q: What about the inhibition at 1 µM (FYN) of the same molecule?
A: Its inhibition at 1 µM is 0%.

Q: And the inhibition at 1 µM (ZAP70)?
A: The inhibition at 1 µM was 1%.
